Experimental data taken from ChEMBL document CHEMBL1142163 (Antimicrob Agents Chemother, 2007).

How the values were obtained:
Candida albicans [1] = test: Growth inhibition of Candida albicans ATCC 95020 at 0.2 to 25 mg/L; type: functional
Procedure, shortened: (§1)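 Agar-well diffusion bioassay. Overnight YPD culture at 35°C was diluted to 1.5 x 10^7 CFU/ml inoculum. Agar contained yeast nitrogen base, glucose and phosphate buffer pH 5.5. Wells held 25 µl spiked plasma standards (8 points, 0.2–25 mg/liter). Plates stood 2 h at 4°C for diffusion, then 14 h at 35°C. Inhibition zones: four diameters by caliper.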

[2] = Cmax in leukemic patient with pulmonary aspergillosis at 200 mg twice daily, po on day 14; type: ADME, organism-based; set-up: dose 200 mg, route oral; conditions: human, in vivo
Procedure, shortened: (§2)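 Patients' citrated blood drawn just before and 2, 4, 6 and 12 h after a dose on days 2, 7 and 14 of therapy. Plasma was analysed by HPLC: acetonitrile precipitation, C18 column, UV detection at 255 nm. AUC over the 0–12 h dosing interval used the linear trapezoidal rule during rise and the log trapezoidal rule during decay. Cmax and trough were summarised descriptively.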

Homo sapiens [3] = test: Trough concentration in leukemic patient with pulmonary aspergillosis at 200 mg twice daily, po on day 14; type: ADME, organism-based; conditions: in vivo; procedure, shortened: as §2
Homo sapiens [4] = test: Trough concentration in leukemic patient with pulmonary aspergillosis at 200 mg twice daily, po on day 7; type: ADME, organism-based; conditions: in vivo; procedure, shortened: as §2
[5] = Cmax in leukemic neutropenic patient with pulmonary aspergillosis at 300 mg twice daily, po; type: ADME, organism-based; set-up: dose 300 mg, route oral; conditions: human, in vivo; procedure, shortened: as §2
[6] = AUC in leukemic neutropenic patient with pulmonary aspergillosis at 300 mg twice daily, po on day 7; type: ADME, organism-based; conditions: human, plasma; procedure, shortened: as §2
[7] = Cmax in patient with invasive mycoses on day 1; type: ADME, organism-based; conditions: human, in vivo
Homo sapiens [8] = species: Homo sapiens; test: Trough level in patient with invasive mycoses on day 1; type: ADME, organism-based; conditions: in vivo
Kluyveromyces marxianus = test: Growth inhibition of Candida kefyr B11501 at 0.2 to 25 mg/L; type: functional; procedure, shortened: as §1
[9] = AUC in leukemic neutropenic patient with pulmonary aspergillosis at 300 mg twice daily, po on day 1; type: ADME, organism-based; conditions: human, plasma
Homo sapiens [10] = test: Trough level in leukemic neutropenic patient with pulmonary aspergillosis at 300 mg twice daily, po; type: ADME, organism-based; conditions: in vivo; procedure, shortened: as §2
[11] = AUC in leukemic patient with pulmonary aspergillosis at 200 mg twice daily, po on day 14; type: ADME, organism-based; conditions: human, plasma; procedure, shortened: as §2
[12] = Cmax in leukemic patient with pulmonary aspergillosis at 200 mg twice daily, po on day 7; type: ADME, organism-based; set-up: dose 200 mg, route oral; conditions: human, in vivo; procedure, shortened: as §2
[13] = AUC in leukemic patient with pulmonary aspergillosis at 200 mg twice daily, po on day 7; type: ADME, organism-based; conditions: human, plasma; procedure, shortened: as §2
Candida albicans [14] = test: Growth inhibition of Candida albicans mutant DSY2621 at 0.2 to 25 mg/L; type: functional; procedure, shortened: as §1

With C[C@@H](c1ncncc1F)[C@](O)(Cn1cncn1)c1ccc(F)cc1F [VORICONAZOLE] the Inhibition (Candida albicans [1]) was 21 mm, the Cmax [2] was 300 ng/mL and the Cmin (Homo sapiens [3]) was 200 ng/mL. The Cmin (Homo sapiens [4]) was 500 ng/mL, the Cmax [5] was 4300 ng/mL and the AUC [6] was 40500 ng·h/mL. The Cmax [7] was 6000 ng/mL, the Cmin (Homo sapiens [8]) was 3000 ng/mL and the Inhibition (Kluyveromyces marxianus) was 23 mm. The AUC [9] was 43000 ng·h/mL, the Cmin (Homo sapiens [10]) was 2600 ng/mL and the AUC [11] was 2900 ng·h/mL. For the same compound, the Cmax [12] was 1900 ng/mL, the AUC [13] was 12900 ng·h/mL and the Inhibition (Candida albicans [14]) was 17 mm.
